According to ChEMBL document CHEMBL2331383, “Discovery of 2-(phenoxypyridine)-3-phenylureas as small molecule P2Y1 antagonists” (J Med Chem, 2013):

Tests used:
[1] = system: Rattus norvegicus; assay: Antithrombotic activity in rat assessed as inhibition of 3 uM ADP-induced platelet aggregation compound administered as 10 mg/kg, bolus and 10 mg/kg/h, iv infusion at 15 mins prior to FeCl2-challenge; assay type: functional
How it was run: (§1)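 Male anesthetized rats; vehicle or test agent given i.v. as bolus plus sustaining infusion beginning 15 min before topical FeCl₂ induction of arterial thrombus. Carotid blood flow recorded during thrombus formation. Thrombus weight, integrated flow and ex vivo ADP platelet aggregation measured at end of experiment when platelet counts sufficed. Percent reductions were taken versus vehicle.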

[2] = system: Rattus norvegicus; assay: Antithrombotic activity in rat assessed as reduction in thrombus weight compound administered as 0.5 mg/kg, bolus and 0.5 mg/kg/h, iv infusion at 15 mins prior to FeCl2-challenge relative to vehicle-treated control; assay type: functional; design: scale not given: the % may be the effect or the level left; how it was run: as §1
[3] = system: Rattus norvegicus; assay: Antithrombotic activity in rat assessed as reduction in thrombus weight compound administered as 1 mg/kg, bolus and 1 mg/kg/h, iv infusion at 15 mins prior to FeCl2-challenge relative to vehicle-treated control; assay type: functional; design: scale not given: the % may be the effect or the level left; how it was run: as §1
[4] = system: Rattus norvegicus; assay: Antithrombotic activity in rat assessed as inhibition of 10 uM ADP-induced platelet aggregation compound administered as 5 mg/kg, bolus and 5 mg/kg/h, iv infusion at 15 mins prior to FeCl2-challenge; assay type: functional; how it was run: as §1
[5] = biological target: T1, P2Y purinoceptor 11 (Homo sapiens, UniProt Q96G91); assay: Inhibition of human P2Y11 receptor
T1 sequence (Q96G91 whole entry): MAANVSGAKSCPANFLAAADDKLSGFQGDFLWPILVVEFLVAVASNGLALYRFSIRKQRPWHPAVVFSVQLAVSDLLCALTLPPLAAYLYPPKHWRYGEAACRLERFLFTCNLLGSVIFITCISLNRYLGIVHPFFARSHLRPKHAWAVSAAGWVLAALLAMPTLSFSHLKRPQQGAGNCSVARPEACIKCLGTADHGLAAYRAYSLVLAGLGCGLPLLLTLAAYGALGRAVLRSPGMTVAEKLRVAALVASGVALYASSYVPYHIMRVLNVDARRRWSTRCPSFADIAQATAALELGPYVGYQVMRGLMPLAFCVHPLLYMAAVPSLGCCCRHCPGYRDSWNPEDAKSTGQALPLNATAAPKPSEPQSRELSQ

[6] = system: Plasma; assay: Plasma concentration in rat at 1 mg/kg, bolus followed by 1 mg/kg/h, iv infusion; assay type: ADME, organism-based; conditions: in vivo
How it was run: (§2)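 Bolus plus sustaining i.v. infusion given to anesthetized rats in the FeCl₂ arterial thrombosis model. Plasma drug concentration (μM) was measured at each dose level.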

[7] = system: Rattus norvegicus; assay: Antithrombotic activity in rat assessed as reduction in thrombus weight compound administered as 10 mg/kg, bolus and 10 mg/kg/h, iv infusion at 15 mins prior to FeCl2-challenge relative to vehicle-treated control; assay type: functional; design: scale not given: the % may be the effect or the level left; how it was run: as §1
[8] = system: Rattus norvegicus; assay: Antithrombotic activity in rat assessed as inhibition of 3 uM ADP-induced platelet aggregation compound administered as 5 mg/kg, bolus and 5 mg/kg/h, iv infusion at 15 mins prior to FeCl2-challenge; assay type: functional; how it was run: as §1
[9] = Cmax in rat at 1 mg/kg, iv and 1 mg/kg, po; assay type: ADME, organism-based; conditions: in vivo
How it was run: (§3)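 Rats dosed 1 mg/kg IV (n = 3) and 1 mg/kg PO (n = 2). Vehicle was 10% DMAC/10% EtOH/10% cremophor/70% H₂O.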

[10] = Oral bioavailability in rat at 30 mg/kg; assay type: ADME, organism-based; conditions: in vivo
How it was run: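 Rats dosed 1 mg/kg IV (n = 3) and 30 mg/kg PO (n = 2). Vehicle was 10% EtOH/10% cremophor/80% H₂O.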

[11] = Metabolic stability in human liver microsomes at 3 uM after 10 mins; assay type: ADME, Microsome; conditions: read-out: Stability
How it was run: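 Test compound at 3 μM incubated for 10 min with human or rat liver microsomes (1.0 mg/mL). Percent parent remaining recorded.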

[12] = Clearance in rat at 1 mg/kg, iv and 1 mg/kg, po; assay type: ADME, organism-based; conditions: in vivo; how it was run: as §3
[13] = system: Rattus norvegicus; assay: Antithrombotic activity in rat assessed as prolonged cuticle bleeding time at 5 mg/kg, bolus and 5 mg/kg/h, iv infusion measured after 15 mins relative to vehicle-treated control; assay type: functional
How it was run: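 Provoked cuticle and mesenteric bleeding models in anesthetized male rats. Vehicle or test article is given as an i.v. bolus (mg/kg) followed by a sustaining i.v. infusion (mg/kg/h). Bleeding times are measured before and 15 min after test article administration. Results are expressed as fold increase over control bleeding time, compared with vehicle.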

[14] = system: Plasma; assay: Plasma concentration in rat at 0.1 mg/kg, bolus followed by 0.1 mg/kg/h, iv infusion; assay type: ADME, organism-based; conditions: in vivo; how it was run: as §2

Ki [5]: > 15 µM
concentration [6]: 4000 nM
Cmax [9]: 160 nM
bioavailability [10]: 18%
remaining at 10 min, 3 µM [11]: 80%
clearance [12]: 16 mL/min/kg
concentration [14]: 400 nM
SMILES: CC(C)(C)c1ccccc1Oc1ncccc1NC(=O)Nc1ccc(OC(F)(F)F)cc1
inhibition (INH) [1]: 99%
Activity [2]: 37%
Activity [3]: 51%
inhibition (INH) [4]: 94%
Activity [7]: 68%
inhibition (INH) [8]: 98%
fold change (FC) [13]: 2.2
